# Screening data (PubChem BioAssay)
# Compounds with a hit are over-represented: about 1.4% of the library has one in this group of screens.
# FXIIa inh = blocks human coagulation factor XIIa protease activity; P00748; purified FXIIa, Boc-QGR-AMC fluorogenic substrate, 2 h; inhibition, % at 5 µM; actives 0.3% (n = 220,000); AID 800; in the data active means inhibition above about 40%;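 further: 0% = enzyme with no compound and 100% = blank without enzyme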
# FXIa inh 1536 = factor XIa (human) inhibition. actives 0.14% (n = 220,000). inhibition, % at 5 µM. purified FXIa, Boc-Glu-Ala-Arg-AMC fluorogenic substrate. AID 798. P03951;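 active means inhibition of at least 40%; inactive means inhibition below 40%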;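 further: fluorescence of freed AMC excited at 355 nm; 0% = enzyme without compound and 100% = no enzyme blank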
# Target sequence (P03951 19-387 limits assumed): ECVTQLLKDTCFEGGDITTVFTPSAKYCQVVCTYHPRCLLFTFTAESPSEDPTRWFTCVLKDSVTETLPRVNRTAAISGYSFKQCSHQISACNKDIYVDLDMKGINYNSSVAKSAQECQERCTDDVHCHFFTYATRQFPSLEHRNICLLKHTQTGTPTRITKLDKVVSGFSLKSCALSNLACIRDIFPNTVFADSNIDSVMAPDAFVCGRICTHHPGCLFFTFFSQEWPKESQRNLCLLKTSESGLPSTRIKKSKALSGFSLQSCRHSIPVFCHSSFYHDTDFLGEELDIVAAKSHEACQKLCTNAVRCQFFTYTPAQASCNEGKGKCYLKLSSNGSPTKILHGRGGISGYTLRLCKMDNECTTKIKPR
# Target sequence (P03951 388-625 limits assumed): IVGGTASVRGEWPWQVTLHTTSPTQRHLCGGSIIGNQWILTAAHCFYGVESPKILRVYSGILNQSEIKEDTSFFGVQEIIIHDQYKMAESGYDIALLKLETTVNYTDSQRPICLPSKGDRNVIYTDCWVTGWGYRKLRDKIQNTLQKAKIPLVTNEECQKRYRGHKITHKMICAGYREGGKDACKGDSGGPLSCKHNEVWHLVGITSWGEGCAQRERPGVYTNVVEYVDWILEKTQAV
# hK5 inh = inhibitors of human kallikrein 5; Q9Y337; recombinant hK5, fluorogenic AMC substrate cleavage; inhibition, % at 5 µM; actives 0.59% (n = 210,000);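 active means inhibition of 40% or more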;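 further: 0% = enzyme controls without compound and 100% = no-enzyme blanks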
# Thrombin inh = blocks human thrombin protease activity; inhibition, % at 5 µM; actives 0.26% (n = 220,000); alpha-thrombin, Boc-VPR-AMC fluorogenic substrate cleavage;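 active means inhibition at or above 40%; inactive means inhibition below 40%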;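 further: 0% = enzyme with no compound and 100% = wells without enzyme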
#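 Material: human alpha-thrombin protein. Incubation: reaction at ambient temperature. Technique: fluorescence of released AMC, ex 355 nm, em 460 nm. Control set: no-compound enzyme wells and no-enzyme blanks. Also added: Boc-VPR-AMC substrate, 15 µM final. Buffer or medium: pH 7.5 Tris (50 mM) with NaCl 150 mM, Tween 20 0.05%.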
# Furin inh = inhibitors of human furin; purified furin, fluorogenic substrate cleavage; inhibition, % at 20 µM or 30 µM; actives 0.061% (n = 220,000); AID 463115; in the data active means inhibition above about 25%
# Calpain2 inh = calpain II (pig) inhibition | purified calpain II, fluorogenic peptide substrate, 30 min | inhibition, % at 16 µM | actives 0.37% (n = 220,000) | AID 1236;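 active means inhibition above about 50%, limit read from the data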
# Starred values were filed as active, the others as inactive; . = not tested or not shown.
SMILES,FXIIa inh,FXIa inh 1536,hK5 inh,Thrombin inh,Furin inh,Calpain2 inh
CCOC(=O)C1=C(C)N=C2SCCC(=O)N2[C@@H]1/C=C/c1ccccc1,12,-1,-4,1,-19,14
Cc1ccc(N2C(=O)c3cccc4cccc(c34)C2=O)cc1,7,-3,0,-8,-31,-22
CCOc1ccccc1OCCCC(=O)N(C)CC(=O)Nc1cc(C)ccc1C,7,-7,-4,8,-14,-8
O=C(CSc1ccc2nnc(-c3ccccn3)n2n1)Nc1nccs1,5,-4,-7,-12,-27,-2
O=C(NCCc1ccc2c(c1)OCCO2)c1ccc([N+](=O)[O-])cc1Cl,10,11,40*,4,-2,14
Cc1ccc(C)c(NC(=O)/C(C#N)=C/c2cn(CC(=O)NCc3ccco3)c3ccccc23)c1,1,12,46*,31,-18,30
Oc1ccc(C[C@H]2CNC(=S)N2CCc2cc(C(F)(F)F)cc(C(F)(F)F)c2)cc1,11,-1,4,-1,-21,2
CC(C)CCNC(=O)C(Cc1ccccc1)NS(=O)(=O)c1ccc2c(c1)c(=O)n(C)c(=O)n2C (stereo unspecified),17,5,-6,3,-3,14
Cc1cc(C)c(C)c(S(=O)(=O)Nc2ccccc2C(=O)NCCCn2ccnc2)c1C,15,7,-6,4,-6,-95
COCCNC(=O)Cn1nc(C(F)(F)F)cc1C,11,13,44*,104*,-4,4
COc1ccc(CNc2nc3c(c(=O)n(Cc4ccc(Cl)cc4)c(=O)n3C)n2C)cc1,15,5,-7,1,-36,84*
C=CCn1c(O)c(N=NC(=S)Nc2ccccc2F)c2ccccc21,11,3,-17,-8,-8,5
O=C(CN1CC[n+]2c(-c3cccs3)csc21)c1ccc(-c2ccccc2)cc1,-2,-3,-10,3,-14,58*
COc1cccc(OC)c1-c1nn2c(-c3cc(-c4ccccc4)n[nH]3)nnc2s1,0,-17,-16,0,-27,85*
Cc1ccc(C)c2[nH]c(=O)c(CN(CCN3CCOCC3)Cc3nnnn3CC3CCCO3)cc12 (stereo unspecified),5,-3,0,-6,0,-44
O=C(Nc1ccc(S(=O)(=O)N2CCCCCC2)cc1)c1ccc(Br)o1,1,7,6,-3,-18,55*
CCCCC1CCC(C(=O)OCC(=O)Nc2ccc(S(N)(=O)=O)cc2)CC1 (stereo unspecified),6,7,-17,-8,-13,1
Cc1ccc(CNC(=O)c2ccc3c(=O)n(CC4CCCO4)c(=S)[nH]c3c2)cc1 (stereo unspecified),9,2,-21,-1,-10,81*
C#CCSc1nsc(SCC#C)c1C#N,12,5,-8,1,-8,-34
O=C(/C=C/c1cccs1)N1CCN(c2ccc(F)cc2)CC1,12,2,3,1,0,5
CC(=O)c1cccc(NC(=O)c2ccc(N(Cc3ccccc3)S(C)(=O)=O)cc2)c1,15,-4,-15,2,-12,-28
O=C(N/N=C/c1ccccc1C(=O)O)c1ccccc1Br,25,62*,60*,25,-1,34
Cc1ccc(Nc2nc(-c3ccc(S(=O)(=O)N4CCOCC4)cc3)cs2)cc1Cl,2,-1,-4,-3,-22,60*
Cc1nc(Cl)c(C#N)cc1-c1ccccc1,18,12,57*,28,-22,15
c1ccc(-c2ccc(C(c3ccccc3)n3ccnc3)cc2)cc1 (stereo unspecified),26,19,-11,.,-7,53*
SMILES,FXIIa inh,FXIa inh 1536,hK5 inh,Thrombin inh,Furin inh,Calpain2 inh
O=C(CN1CCCN(Cc2ccc(F)cc2Cl)C1=O)NC1CCCCCCC1,24,7,104*,12,-21,15
Cc1ccc(N(CCCCN2C(=O)c3ccccc3C2=O)C(=O)c2ccc(Cl)s2)cc1,5,6,0,5,1,50*
COc1ccccc1C(=O)Nc1nsc(-c2ccccc2)n1,11,1,0,6,-18,-8
COc1ccc(CCCc2n[nH]c(=S)n2C)cc1C,30,30,43*,9,-3,26
Cn1nccc1NC(=O)Nc1cccc(Cl)c1,13,2,2,-2,-27,-24
CC1CN(c2nc3ccccc3nc2C(C#N)C(=O)OC2CCCCC2)CC(C)O1 (stereo unspecified),1,12,64*,20,-17,-85
